This note sets out measurements from ChEMBL document CHEMBL3632578, “Identification of β-Lapachone Analogs as Novel MALT1 Inhibitors To Treat an Aggressive Subtype of Diffuse Large B-Cell Lymphoma” (J Med Chem, 2015).

The target of assay [1] is T1, Mucosa-associated lymphoid tissue lymphoma translocation protein 1 (Homo sapiens, UniProt Q9UDY8).
T1 sequence (Q9UDY8 whole entry): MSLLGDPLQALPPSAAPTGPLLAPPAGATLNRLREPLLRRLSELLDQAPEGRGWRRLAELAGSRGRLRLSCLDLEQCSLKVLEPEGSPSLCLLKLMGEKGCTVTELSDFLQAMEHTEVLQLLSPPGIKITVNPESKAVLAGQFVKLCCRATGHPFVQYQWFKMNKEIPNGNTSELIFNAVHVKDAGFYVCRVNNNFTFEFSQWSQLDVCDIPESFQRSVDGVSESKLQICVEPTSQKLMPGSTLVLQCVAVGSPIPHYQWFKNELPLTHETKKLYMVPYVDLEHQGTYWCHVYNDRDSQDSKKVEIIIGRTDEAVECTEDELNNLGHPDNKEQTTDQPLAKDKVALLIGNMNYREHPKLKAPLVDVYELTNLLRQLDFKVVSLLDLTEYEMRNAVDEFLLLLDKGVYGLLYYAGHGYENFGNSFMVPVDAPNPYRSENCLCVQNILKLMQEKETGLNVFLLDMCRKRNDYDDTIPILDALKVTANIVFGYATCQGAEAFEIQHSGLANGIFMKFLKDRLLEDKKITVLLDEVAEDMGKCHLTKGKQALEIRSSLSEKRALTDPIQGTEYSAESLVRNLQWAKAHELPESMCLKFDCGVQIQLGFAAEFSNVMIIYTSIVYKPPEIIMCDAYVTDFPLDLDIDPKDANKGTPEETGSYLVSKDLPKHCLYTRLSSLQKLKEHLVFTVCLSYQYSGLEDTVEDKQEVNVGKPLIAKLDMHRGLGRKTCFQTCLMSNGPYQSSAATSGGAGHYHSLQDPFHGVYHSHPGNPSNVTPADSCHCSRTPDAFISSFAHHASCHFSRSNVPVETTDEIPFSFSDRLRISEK
Nature of the assay: Inhibition of MALT1 in human Jurkat cell lysate preincubated for 2 hrs followed by addition of 25 uM Ac-LRSR-AMC substrate for 3 hrs by fluorescence based assay. Type of assay: cell-free. Summed up:
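MALT1 paracaspase activity in Jurkat cell lysate, read as fluorescence from AMC (7-amino-4-methylcoumarin) released when MALT1 cleaves the fluorogenic tetrapeptide Ac-LRSR-AMC. Inhibition is taken against an untreated control. IC50 is the mean of two independent experiments, each run in duplicate.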

A short description of assay [2]: Antiproliferative activity against human OCI-LY3 cells after 48 hrs by MTT assay. Type of assay: functional, cell-based. The following applies: OCI-Ly3, 48 h. Background: Formazan colour is commonly taken as a measure of viable cells.
The target of assay [3] is T2, Mucosa-associated lymphoid tissue lymphoma translocation protein 1 (Homo sapiens) (UniProt Q9UDY8).
T2 sequence (whole entry): T1 sequence (Q9UDY8 whole entry)
As to the kind of experiment: Inhibition of MALT1 paracaspase activity in human OCI-LY3 cells assessed as decrease in cleaved CYLD level after 24 hrs by western blot analysis. Format: cell-based. In general terms: In western blotting, separated proteins are transferred to a membrane and probed.

Assay [4] has as its target T1, Mucosa-associated lymphoid tissue lymphoma translocation protein 1. As to the kind of experiment: Inhibition of His-tagged human MALT1 (catalytic domain-339-719 aa) by fluorescence based assay using 25 uM Ac-LRSR-AMC as substrate.
Assay [5] in a line: Antiproliferative activity against human SupT1 cells. Type of assay: functional, cell-based. The following applies: SUP-T1.
Another assay concerns A549. Nature of the assay: Antiproliferative activity against human A549 cells. Format: functional, cell-based.
Assay [6] in a line: Antiproliferative activity against human MJ cells. Type of assay: functional, cell-based.
Assay [7] is described as follows: Antiproliferative activity against human NK92 cells. Type of assay: functional, cell-based.
For another assay, the system named is HuT78. Nature of the assay: Antiproliferative activity against human HUT78 cells. Format: functional, cell-based.

Structures are written as SMILES.

Take `CC(C)NC1=CC(=O)C(=O)c2ccccc21`: the half-maximal inhibitory concentration (IC50) in assay [1] was found to be 20.4 µM.

With `O=C1C=C(NC2CCN(Cc3ccccc3)C2)c2ccccc2C1=O` (stereo not drawn), the IC50 in assay [1] is 1.5 µM; in assay [2] it was over 10 µM.

Molecule `O=C1C=C(NCCCN2CCCC2)c2ccccc2C1=O` gave an IC50 in assay [1] of 11.9 µM.

For `CC1(C)CCC2=C(O1)c1ccc(F)cc1C(=O)C2=O`, the inhibition result in assay [3] was “Dose-dependent effect”. Moreover, the IC50 in [2] was determined as 3.3 µM; in assay [4], 1.5 µM.

Take `COc1cc2c(cc1OC)C(=O)C1=C(CCC(C)(C)O1)C2=O`: in assay [1], the IC50 was over 10 µM.

Take `COc1cc2c(cc1OC)C1=C(CCC(C)(C)O1)C(=O)C2=O`: the results for the concentration for half-maximal inhibition (IC50) in assay [2] and in [4] were 8.5 µM and 2.3 µM, respectively.

On to `CC(C)=CCC1=C(O)C(=O)c2cc(F)ccc2C1=O`, for which, in [1], the IC50 was over 10 µM.

The molecule `O=C1C=C(NCCN2CCOCC2)c2ccccc2C1=O` came in with a 50% inhibitory concentration (IC50) in assay [1] of 21.9 µM.

Consider `CC1(C)CCC2=C(O1)c1ccccc1C(=O)C2=O` [LAPACHONE], for which the half-inhibitory concentration (IC50) in assay [1] turned out to be 1.9 µM; in [2], 4 µM; in assay [4] it was 1.2 µM.

With `O=C1C=C(NC2CCN(Cc3ccccc3)CC2)c2ccccc2C1=O`, the IC50 in [1] came to 5.4 µM.

Regarding `CC1(C)CCC2=C(O1)c1ccc([N+](=O)[O-])cc1C(=O)C2=O`, the results for the concentration for half-maximal inhibition (IC50) in [2] and in [4] were 4.6 µM and 0.4 µM, respectively.

The molecule `O=C(CNC1=CC(=O)C(=O)c2ccccc21)NCCc1ccccc1` showed an IC50 in assay [1] of 3.1 µM.

As to `COc1ccc2c(c1)C1=C(CCC(C)(C)O1)C(=O)C2=O`, the IC50 is 17 µM in [2] and 9.2 µM in [4].

Molecule `O=C1C=C(NCC(=O)N2CCCC2)c2ccccc2C1=O` showed a concentration for half-maximal inhibition (IC50) in assay [1] of 4.1 µM.

`CC(C)=CCC1=C(O)C(=O)c2cc(Br)ccc2C1=O` came in with an IC50 in [1] of over 10 µM.

In the case of `COc1ccc2c(c1)C(=O)C(=O)C1=C2OC(C)(C)CC1`, the 50% inhibitory concentration (IC50) in assay [2] amounted to 3.1 µM; in [4], 0.6 µM.

The molecule `O=C1C=C(NCCc2ccccc2)c2ccccc2C1=O` had an IC50 in assay [1] of over 100 µM.

`COCCNC1=CC(=O)C(=O)c2ccccc21`: the IC50 is 7.8 µM in [1] and over 10 µM in assay [2].

As for `CC1(C)CCC2=C(O1)c1cc(O)ccc1C(=O)C2=O`, the IC50 in assay [4] came out at 9.3 µM.

As to `CC1(C)CCC2=C(O1)c1ccc(Br)cc1C(=O)C2=O`, the IC50 in assay [2] was determined as 4.1 µM; in assay [4] it was 9.2 µM.

In the case of `O=C1C=C(NCCCN2CCCC2=O)c2ccccc2C1=O`, the IC50 in assay [1] was determined as 14.4 µM.

As for `CC1(C)CCC2=C(O1)c1ccc(C#N)cc1C(=O)C2=O`, the half-inhibitory concentration (IC50) in assay [5] worked out at 5.6 µM; in the assay on A549, 5.7 µM; in assay [6], 16.7 µM; in assay [7], 17 µM; in [2], 1.5 µM; in [4], 1.6 µM. For the same molecule, in the assay with HuT78, 12.3 µM corresponded to half-maximal inhibition (IC50). In addition, the inhibition entry in [3] was “Dose-dependent effect”.

With `COCCOc1nc(-c2ccc(Cl)c(Cl)c2)n(-c2ccc(NC(=O)CCl)cc2)n1`, the results for the IC50 in assay [2] and in [4] were 2.6 µM and 3.3 µM, respectively.

For `CC(C)(C)OC(=O)NCCNC1=CC(=O)C(=O)c2ccccc21`, the 50% inhibitory concentration (IC50) in [1] stood at 14.9 µM.

In assay [1], `CN(C)CCNC1=CC(=O)C(=O)c2ccccc21` had an IC50 of 1.6 µM.

`CN(C)C1=CC(=O)C(=O)c2ccccc21`: the concentration for half-maximal inhibition (IC50) in [1] was 2.5 µM; in assay [2], over 10 µM.

In the case of `CNC(=O)CNC1=CC(=O)C(=O)c2ccccc21`, the 50% inhibitory concentration (IC50) worked out at 3 µM in assay [1] and 9.4 µM in assay [2].

As usually defined, the IC50 is the midpoint of a concentration-inhibition curve. Lower therefore signals greater potency.
